Experimental data gathered from unrelated publications.
Lines come from different studies, so protocols differ.
Target: Serine/threonine-protein kinase PLK1 (PLK1, Homo sapiens, UniProt P53350)

Structure (SMILES) | assay | conditions | measurement | result
Nc1ncc(-c2nc(N3CCOCC3)nc(N3CCOCC3)n2)c(C(F)F)n1 | binding, competition with immobilised ligand | 10 µM | remaining binding | 66%
C#Cc1n[nH]c2c(-c3cn([C@@H](C)c4ccccn4)c(=O)[nH]c3=O)cc(F)cc12 | enzyme activity, inhibitor | 0.1 µM | inhibition | 2.9%
CC(C)(C)c1cc(C=C(C#N)C#N)cc(Br)c1O | enzyme activity, inhibitor | 0.5 µM | remaining activity | 92.3%
C#Cc1n[nH]c2c(-c3cn([C@@H](C)c4ccccc4)c(=O)[nH]c3=O)cc(F)cc12 | enzyme activity, inhibitor | 0.1 µM | inhibition | 2.9%
Cc1nn(C)cc1-c1nc2c(N3CCN(Cc4ccc(Cl)cc4)CC3)c(Cl)cnc2[nH]1 | binding, competition with immobilised ligand | 1 µM | remaining binding | 100%
N#CC1(c2ccccn2)CCN(Cc2cc(C(=O)O)c(=O)n3ccccc23)CC1 | cell-free assay, competition with immobilised ligand | 1 µM | remaining binding | 70%
Cn1cc(-c2cc(F)cc(N3CCn4c(cc5c4CCCC5)C3=O)c2CO)cc(Nc2ccc(N3CCN(C4COC4)CC3)cn2)c1=O | enzyme activity, inhibitor | 0.1 µM | inhibition | 11%
Cn1cncc1[C@@](O)(COc1ccc(C#N)cc1-c1ccc(OC(F)(F)F)cc1)c1ccc(C#N)cc1 | cell-free assay, competition with immobilised ligand | 1 µM | remaining binding | 83%
Cn1cc(-c2cccc(N3CCc4c(sc5c4CC(C)(C)C5)C3=O)c2CO)cc(Nc2ccncn2)c1=O | enzyme activity, inhibitor | 1 µM | inhibition | 4%
O=c1[nH]c2ccccc2n1C1CCN(Cc2ccc(-c3[nH]c4cc5ncnc5cc4nc3-c3ccccc3)cc2)CC1 | cell-free assay | 0.5 µM | remaining signal | 109%
COc1ncccc1-c1cnn2ccc(N3CCN(C(=O)OC(C)C)CC3)nc12 | binding, competition with immobilised ligand | 1 µM | remaining binding | 100%
